Activity calls are given as the source filed them. The calls are words filed in the database; no cut-off is given here.
Columns and labels:
Orexin receptor type 2 [1] = molecular target: T1, Orexin receptor type 2 (Homo sapiens, UniProt O43614); assay: Antagonist activity at human OX2 receptor expressed in HEK cells assessed as inhibition of orexin A-induced Ca2+ accumulation after 1 hr by Fluo-4-AM staining-based FLIPR assay; assay type: functional, cell-based, HEK293
T1 sequence (O43614 whole entry): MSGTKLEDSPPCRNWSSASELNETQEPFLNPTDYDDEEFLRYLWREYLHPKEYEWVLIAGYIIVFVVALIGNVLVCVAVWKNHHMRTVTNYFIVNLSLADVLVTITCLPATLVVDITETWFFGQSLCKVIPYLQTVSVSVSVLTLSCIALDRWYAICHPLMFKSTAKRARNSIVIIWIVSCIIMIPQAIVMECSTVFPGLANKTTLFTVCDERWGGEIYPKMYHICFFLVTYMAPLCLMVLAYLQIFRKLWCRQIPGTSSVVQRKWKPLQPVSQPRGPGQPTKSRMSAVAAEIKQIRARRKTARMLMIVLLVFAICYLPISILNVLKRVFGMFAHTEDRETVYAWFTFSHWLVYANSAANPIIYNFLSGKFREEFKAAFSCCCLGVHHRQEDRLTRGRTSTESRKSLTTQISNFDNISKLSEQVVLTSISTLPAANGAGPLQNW
How it was run: (§1)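 Recombinant CHO or HEK cells expressing human OX1R or OX2R, serum-deprived overnight in HEPES buffer pH 7.4 with 1% BSA. Cells were loaded with 2 μM Fluo4-AM plus 0.1 mM probenecid for 1 h. Compound (up to eight concentrations, usually 10⁻⁹–10⁻⁵ M) was added first, then submaximal orexin A 1 h later. Curves run in triplicate; pKi from IC50 by Cheng–Prusoff.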

[2] = molecular target: T2, Orexin/Hypocretin receptor type 1 (Homo sapiens, UniProt O43613); assay: Antagonist activity at human OX1 receptor expressed in CHO cells assessed as inhibition of orexin A-induced Ca2+ accumulation after 1 hr by Fluo-4-AM staining-based FLIPR assay; assay type: functional, cell-based; how it was run: as §1
T2 sequence (O43613 whole entry): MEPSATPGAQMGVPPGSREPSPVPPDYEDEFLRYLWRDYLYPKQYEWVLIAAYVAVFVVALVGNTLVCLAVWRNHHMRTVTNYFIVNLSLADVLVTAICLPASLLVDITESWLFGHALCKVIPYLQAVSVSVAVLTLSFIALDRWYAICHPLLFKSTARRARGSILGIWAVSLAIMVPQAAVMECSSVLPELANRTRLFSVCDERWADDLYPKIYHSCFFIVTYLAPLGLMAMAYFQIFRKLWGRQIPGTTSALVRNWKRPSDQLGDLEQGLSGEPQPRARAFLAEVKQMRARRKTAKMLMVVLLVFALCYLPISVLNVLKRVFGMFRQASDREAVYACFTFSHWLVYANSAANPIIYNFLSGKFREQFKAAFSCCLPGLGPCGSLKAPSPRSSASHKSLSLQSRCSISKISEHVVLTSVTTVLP

Mus musculus [3] = assay: Induction of sleep in C57BL/6 mouse assessed as increased rapid eye movement sleep proportion at 50 mg/kg, po measured during 1 hr by EEG/EMG analysis relative to vehicle-treated control; assay type: functional, organism-based; set-up: dose 50 mg/kg
How it was run: (§2)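 Male C57Bl/6 mice with implanted cortical EEG screw electrodes and EMG, recovered 2 weeks, 12 h/12 h light/dark cycle. Crossover: vehicle (0.5% methylcellulose, 10 mL/kg po) on day 2, compound po on day 3, each given 5–15 min before lights-off. 23 h recordings; EEG filtered 0.3–30 Hz, EMG 5–30 Hz; 10 s epochs scored as wake, NREM or REM from EEG/EMG and infrared motility.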

[4] = Ratio of drug level in brain to blood in C57BL/6 mouse at 3 mg/kg, po after 15 mins; assay type: ADME, organism-based; set-up: dose 3 mg/kg, route oral
How it was run: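 Male C57BL/6 mice (20–30 g), cassette dosing of up to five compounds plus a reference. Blood and brain collected 15 min post-dose, n = 3. Brain homogenised in 2 mM KH2PO4 and extracted with acetonitrile. LC/MS/MS quantitation; mean brain/blood ratio.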

Mus musculus [5] = assay: Induction of sleep in C57BL/6 mouse assessed as increase in non-rapid eye movement at 50 mg/kg, po measured during 4 hrs by EEG/EMG analysis relative to vehicle-treated control; assay type: functional, organism-based; set-up: dose 50 mg/kg; how it was run: as §2
Mus musculus [6] = assay: Induction of sleep in C57BL/6 mouse assessed as rapid eye movement and non-rapid eye movement sleep balance at 50 mg/kg, po measured during 1 hr by EEG/EMG analysis relative to vehicle-treated control; assay type: functional, organism-based; set-up: dose 50 mg/kg
How it was run: (§3)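 Male C57Bl/6 mice with implanted cortical EEG and EMG electrodes, 2-week recovery, 12/12 h light cycle. Vehicle (0.5% methylcellulose, 10 mL/kg po) given on day 2 and compound po on day 3, just before lights off. Recording ran 23 h. 10 s epochs scored as wake, NREM or REM from EEG/EMG plus infrared motility. Each animal served as its own vehicle control.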

[7] = Volume of distribution at steady state in C57BL/6 mouse at 1 mg/kg, iv; assay type: ADME, organism-based; set-up: dose 1 mg/kg, route intravenous; conditions: in vivo, read-out: Vdss
How it was run: (§4)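 Cassette PK in male C57BL/6 mice (20–30 g), up to five test compounds plus one reference. Iv 1 mg/kg in NMP/blank plasma 10/90 v/v, 5 mL/kg, saphenous vein. Oral 3 mg/kg suspended in 0.5% w/v carboxymethylcellulose in water/Tween 80 (99.5/0.5), 10 mL/kg gavage. Blood sampled 5 min (iv) or 15 min (po) to 24 h, n = 3 per time point, measured by LC/MS/MS.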

Orexin receptor type 2 [8] = molecular target: T3, Orexin receptor type 2 (Mus musculus, UniProt P58308); assay: Antagonist activity at mouse OX2 receptor expressed in HEK cells assessed as inhibition of orexin A-induced Ca2+ accumulation after 1 hr by Fluo-4-AM staining-based FLIPR assay; assay type: functional, cell-based, HEK293
T3 sequence (P58308 whole entry): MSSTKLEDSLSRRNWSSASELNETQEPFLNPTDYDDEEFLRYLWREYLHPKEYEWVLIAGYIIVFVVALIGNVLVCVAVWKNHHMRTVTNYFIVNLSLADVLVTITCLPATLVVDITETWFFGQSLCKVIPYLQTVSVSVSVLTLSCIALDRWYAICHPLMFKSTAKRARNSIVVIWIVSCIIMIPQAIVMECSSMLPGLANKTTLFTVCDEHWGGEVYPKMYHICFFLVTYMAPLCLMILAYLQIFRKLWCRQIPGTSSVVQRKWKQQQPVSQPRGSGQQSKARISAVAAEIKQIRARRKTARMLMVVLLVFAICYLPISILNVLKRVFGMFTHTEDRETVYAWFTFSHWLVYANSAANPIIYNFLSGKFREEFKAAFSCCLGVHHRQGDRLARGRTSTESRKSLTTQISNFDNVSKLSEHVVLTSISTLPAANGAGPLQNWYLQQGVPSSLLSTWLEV

[9] = molecular target: T4, Orexin/Hypocretin receptor type 1 (Mus musculus, UniProt P58307); assay: Antagonist activity at mouse OX1 receptor expressed in CHO cells assessed as inhibition of orexin A-induced Ca2+ accumulation after 1 hr by Fluo-4-AM staining-based FLIPR assay; assay type: functional, cell-based
T4 sequence (P58307 whole entry): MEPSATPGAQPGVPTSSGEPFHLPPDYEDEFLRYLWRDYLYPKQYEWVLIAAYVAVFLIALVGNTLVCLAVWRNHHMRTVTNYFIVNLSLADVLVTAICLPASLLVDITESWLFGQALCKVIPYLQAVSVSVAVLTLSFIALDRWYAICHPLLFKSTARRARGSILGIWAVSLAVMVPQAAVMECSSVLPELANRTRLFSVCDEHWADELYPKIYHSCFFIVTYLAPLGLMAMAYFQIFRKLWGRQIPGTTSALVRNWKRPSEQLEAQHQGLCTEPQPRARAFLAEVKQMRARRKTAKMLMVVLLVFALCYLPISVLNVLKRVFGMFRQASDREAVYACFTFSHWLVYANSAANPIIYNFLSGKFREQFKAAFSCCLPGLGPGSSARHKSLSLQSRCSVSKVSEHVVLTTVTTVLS

[10] = Cmax in C57BL/6 mouse blood at 3 mg/kg, po; assay type: ADME, organism-based; set-up: dose 3 mg/kg, route oral; how it was run: as §4
[11] = Total blood clearance in C57BL/6 mouse at 1 mg/kg, iv; assay type: ADME, organism-based; set-up: dose 1 mg/kg, route intravenous; how it was run: as §4
[12] = AUC (infinity) in C57BL/6 mouse blood at 3 mg/kg, po; assay type: ADME, organism-based; set-up: time infinity, dose 3 mg/kg, route oral; how it was run: as §4
Mus musculus [13] = assay: Induction of sleep in C57BL/6 mouse assessed as increase in rapid eye movement at 50 mg/kg, po measured during 1 hr by EEG/EMG analysis relative to vehicle-treated control; assay type: functional, organism-based; set-up: dose 50 mg/kg; how it was run: as §3
Mus musculus [14] = assay: Effect on locomotion in C57BL/6 mouse assessed as reduction of motility at 50 mg/kg, po measured up to 4 hrs; assay type: functional, organism-based; set-up: dose 50 mg/kg
How it was run: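 Mice habituated, then dosed orally immediately before lights-off (15:00, start of active phase); vehicle 0.5% methylcellulose in water. Inactivity = any minute with no infrared beam breaks. Per-animal difference between inactivity 15:00–19:00 post-dose and the same 4 h during habituation 24 h earlier. n = 6; one-way ANOVA with Dunnett's test versus vehicle.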

Brain [15] = assay: Fraction unbound in C57BL/6 mouse brain at 50 mg/kg, po after 1 hr by LC-MS/MS analysis; assay type: ADME, organism-based; set-up: dose 50 mg/kg, route oral; conditions: in vivo
How it was run: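 Unbound fraction assessed in mouse brain homogenate by a slightly adapted literature method, measured separately from the dosed animals. Free brain level obtained by multiplying fraction unbound by brain concentration from the 50 mg/kg po satellite group at 60 min. Mean ± SD, n = 3.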

Mus musculus [16] = assay: Induction of sleep in C57BL/6 mouse assessed as increase in total sleep time at 50 mg/kg, po measured during first 4 hrs by EEG/EMG analysis relative to vehicle-treated control
[17] = Drug uptake in C57BL/6 mouse blood at 50 mg/kg after 1 hr by LC-MS/MS analysis; assay type: ADME, organism-based; set-up: dose 50 mg/kg; conditions: read-out: Drug uptake
How it was run: (§5)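 Satellite PK group: oral gavage of 50 mg/kg suspended in 0.5% w/v methylcellulose in water, 10 mL/kg. Blood and brain taken after decapitation at 15 and 60 min post-dose, n = 3 mice per time point, stored at −20 °C. Brain homogenised in 2 mM KH₂PO₄; acetonitrile quench with internal standard; LC/MS/MS against six-level calibration curve. Mean ± SD reported.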

[18] = Oral bioavailability in C57BL/6 mouse blood at 3 mg/kg; assay type: ADME, organism-based; how it was run: as §4
Brain [19] = assay: Drug uptake in C57BL/6 mouse brain at 50 mg/kg after 1 hr by LC-MS/MS analysis; assay type: ADME, organism-based; set-up: dose 50 mg/kg; conditions: in vivo; how it was run: as §5

Row | Structure (SMILES) | Ki (Orexin receptor type 2 [1]) [nM] | Ki [2] [nM] | other results
1 | Cc1ccc(C)c(CN2C(=O)CCCC23CCN(c2cnc4ccccc4n2)CC3)c1 | 12.9 | 58.9 | 
2 | COc1ccc2[nH]cc(CN3CCCC4(CCN(c5nc(C)cc(C)n5)CC4)C3=O)c2c1 | 0.166 | 20.4 | 
3 | Cc1cc(C)nc(N2CCC3(CCCN(Cc4nn(C)cc4-c4ccccc4)C3=O)CC2)n1 | 17.4 | 813 | 
4 | O=C1N(Cc2c[nH]c3ccccc23)CCCC12CCN(c1ncccn1)CC2 | 550 |  | pIC50 ([2]; cho): > 5
5 | Cc1cc(C)nc(N2CCC3(CCCN(Cc4n[nH]c5ccccc45)C3=O)CC2)n1 | 6.92 | 490 | 
6 | O=C(Cc1ccccc1)N1CCCC12CCN(c1cnc3ccccc3n1)CC2 | 186 | 955 | 
7 | O=C1N(Cc2c[nH]c3ccccc23)CCCC12CCN(c1cnc3ccccc3n1)CC2 | 61.7 | 288 | 
8 | Cc1cc(C)nc(N2CCC3(CCCN(Cc4n[nH]cc4-c4ccccc4)C3=O)CC2)n1 | 3.89 | 776 | 
9 | Cc1ccnc(N2CCC3(CCCN(Cc4c[nH]c5ccccc45)C3=O)CC2)n1 | 26.9 | 1410 | 
10 | COc1ccnc(N2CCC3(CCCN(Cc4c[nH]c5ccccc45)C3=O)CC2)n1 |  |  | Activity (Mus musculus [3]): Active; Kp at 0.25 h [4]: 1.1; Activity (Mus musculus [5]): Active; Activity (Mus musculus [6]): inactive; Vd [7]: 1.6 L/kg; Ki (Orexin receptor type 2 [8]): 58.9 nM; Ki [9]: 457 nM; Cmax [10]: 0.864 µM; clearance [11]: 28 mL/min/kg; AUC(0-inf) [12]: 2.09 µM·h; Activity (Mus musculus [13]): inactive; Activity (Mus musculus [14]): Active; Fu (Brain [15]): 0.61%; Activity (Mus musculus [16]): Active; concentration at 1 h [17]: 6.91 µM; bioavailability [18]: 47%; Drug uptake (Brain [19]): 8778 pmol/g
11 | O=C1N(Cc2cccc3[nH]ccc23)CCCC12CCN(c1cnc3ccccc3n1)CC2 | 77.6 | 550 | 

— ChEMBL document CHEMBL2434958, “Identification of a novel series of orexin receptor antagonists with a distinct effect on sleep architecture for the treatment of insomnia” (J Med Chem, 2013)
